Publication PMC11128822 (Heliyon, 2024)
Like-named read-outs stand apart in the source and are kept apart here.

Columns and labels:
SARS-CoV-2 [1] = assay: Lung histology of infected hamsters; assay type: in vivo, Syrian hamsters
How it was run: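 Infected hamsters were dosed every 12 h from the time of infection. MOV was given by oral gavage under isoflurane in water with 10 % PEG400 and 2.5 % Kolliphor EL. FAV was given intraperitoneally to awake animals. Euthanasia was on D5. Lungs were collected after intratracheal instillation of 4 % formaldehyde, fixed 72 h at room temperature and paraffin-embedded. Lesions were graded semi-quantitatively (up to 4 = severe), and scores were summed.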

SARS-CoV-2 [2] = assay: microbe, parasite or virus in culture; assay type: cell-based, human; conditions: for viral infectious titres at the apical side of HAE vs virus control: D2 to D4
SARS-CoV-2 [3] = assay type: cell-based, human; conditions: D2 to D4
SARS-CoV-2 [4] = assay type: in vivo, Syrian hamsters; conditions: for reduction of lung infectious viral titers vs untreated: 300 mg/kg/day BID oral, D3
SARS-CoV-2 [5] = assay type: in vivo, Syrian hamsters
SARS-CoV-2 [6] = assay type: in vivo, Syrian hamsters; conditions: 150, 300, 400 mg/kg/day BID, from D0, D3
cytokines in lungs = assay: Expression level of seven cytokines in lungs; assay type: in vivo, Syrian hamsters; conditions: 300 mg/kg/day BID from D0, D5
SARS-CoV-2 genome [7] = assay type: in vivo, Syrian hamsters; conditions: hamster lungs
SARS-CoV-2 genome [8] = assay: Sequence analysis of the full-length viral genome in HAE supernatants; assay type: cell-based, human
COVID-19 [9] = conditions: phase 3 MOVE OUT trial; cited from earlier work
COVID-19 [10] = conditions: PANORAMIC trial, cited from earlier work
[11] = Molnupiravir pharmacokinetics: NHC trough concentration in plasma and lung; assay type: in vivo, Syrian hamsters
How it was run: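 MOV was given by oral gavage every 12 h, with the first dose at infection (D0), 12 h before (D-1) or 12 h after (D1). Hamsters were euthanised 15 h after the last dose on D3, giving trough values. Samples were EDTA plasma and lung lobes homogenised in 0.9 % NaCl. NHC was extracted with acetonitrile and quantified by UPLC-MS/MS (LLOQ 5 ng/mL). The partition coefficient was the lung:plasma concentration ratio.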

NC(=O)c1nc(F)c[nH]c1=O [FAV, Favipiravir]
cumulative pathological scores vs untreated group (SARS-CoV-2 [1]; FAV intraperitoneally 925 mg/kg/day BID, lungs at D5): significantly different score

CC(C)C(=O)OC[C@H]1O[C@@H](n2ccc(NO)nc2=O)[C@H](O)[C@@H]1O [MOV, molnupiravir]
viral infectious titres at the apical side of HAE vs virus control (SARS-CoV-2 [2]; 0.3 μM): significant decrease in infectious titres was observed only at D3 | viral infectious titres at the apical side of HAE vs virus control (SARS-CoV-2 [2]; 1 μM): Significant decrease | viral infectious titres at the apical side of HAE vs virus control (SARS-CoV-2 [2]; 3 μM): Significant decrease | IC50 (SARS-CoV-2 [2]; Severe acute respiratory syndrome coronavirus 2, in Homo sapiens): 1000 nM | viral RNA yields at the apical side of HAE vs virus control (SARS-CoV-2 [3]; 0.3 μM): no significant reduction | viral RNA yields at the apical side of HAE vs virus control (SARS-CoV-2 [3]; 1 μM): significant reduction was observed at D3 and D4 | viral RNA yields at the apical side of HAE vs virus control (SARS-CoV-2 [3]; 3 μM): significant decrease | infectious titers in clarified lung homogenates vs untreated animals (SARS-CoV-2 [4]; 150, 300 and 400 mg/kg/day BID oral, from D0, lungs at D3): significantly lower | lung particle-to-infectious unit ratio vs untreated (SARS-CoV-2 [4]; dose assessment experiment, 150-400 mg/kg/day BID): No significant differences | reduction of lung infectious viral titers vs untreated (SARS-CoV-2 [4]; pre-emptive (D0)): 1.03 log10 | lung particles to infectious unit ratio vs control (SARS-CoV-2 [4]; preventive (D-1), 300 mg/kg/day BID): significant elevation | reduction of lung infectious viral titers vs untreated (SARS-CoV-2 [4]; preventive (D-1)): 1.12 log10 | viral RNA yields in lungs vs control group (SARS-CoV-2 [5]; 300 mg/kg/day BID, three treated groups (D-1, D0, D1)): did not differ significantly | viral RNA yields in lungs vs untreated animals (SARS-CoV-2 [5]; 150 or 400 mg/kg/day BID oral, from D0, D3): significant lower | RNA viral yields in nasal washes vs untreated animals (SARS-CoV-2 [6]): no significant differences | expression of IL10 in lungs vs vehicle group (cytokines in lungs): reduction was not significant | expression of TNF in lungs vs vehicle group (cytokines in lungs): reduction was not significant | expression of cytokine CCl5 in lungs vs vehicle group (cytokines in lungs): significantly decrease | expression of cytokine CxCl10 in lungs vs vehicle group (cytokines in lungs): significantly decrease | cumulative pathological scores vs untreated group (SARS-CoV-2 [1]; MOV 300 mg/kg/day BID from D0, lungs at D5): no significant difference | G to A MVs vs untreated group (SARS-CoV-2 genome [7]; 300 mg/kg/day BID): significant increase | mean frequency of transitions-type MVs vs untreated (SARS-CoV-2 genome [7]; 300 mg/kg/day BID): higher in the treated group compared to the untreated group, but not significantly | number of MVs with a frequency greater than 10 % vs untreated (SARS-CoV-2 genome [7]; 300 mg/kg/day BID): significant higher number | mean number of MVs per genome (SARS-CoV-2 genome [7]; 300 mg/kg/day BID from D0): 29.5 | average number of MVs per genome (SARS-CoV-2 genome [8]; 0.3 μM): 20 | mean frequency of transition-type MVs (SARS-CoV-2 genome [8]; 0.3 μM): 0.81 | average number of MVs per genome (SARS-CoV-2 genome [8]; 1 μM): 88 | mean frequency of transition-type MVs (SARS-CoV-2 genome [8]; 1 μM): 0.97 | average number of MVs per genome (SARS-CoV-2 genome [8]; 3 μM): 18.3 | mean frequency of transition-type MVs (SARS-CoV-2 genome [8]; 3 μM): 0.89 | increase of type C to U-MVs, exposed vs non-exposed HAE (SARS-CoV-2 genome [8]; pooled analysis): significance found | efficacy in reducing the risk of hospitalisation or death (COVID-19 [9]): modest efficacy | time to recovery (COVID-19 [10]): reduced time to recovery | viral load (COVID-19 [10]): reduced viral load | reduction in the risk of hospitalisation or death (COVID-19 [10]; vaccinated patients): no reduction

O=c1nc(NO)ccn1[C@@H]1O[C@H](CO)[C@@H](O)[C@H]1O [NHC, β-D N4-hydroxycytidine]
NHC concentration in lung, 400 mg/kg/day BID compared to 150 mg/kg/day BID ([11]; 15 h after last intake): significantly higher | NHC plasma trough concentrations ([11]; 15 h after last intake, MOV 150, 300, 400 mg/kg/day BID oral): comparable between doses | lung and plasma NHC trough concentrations between treatment strategies ([11]; MOV 300 mg/kg/day BID from D-1, D0 or D1): no difference | Lung partition coefficients (ratio of lung over plasma concentrations) ([11]; dose assessment experiment, all doses): above 1 | pulmonary partition coefficient ([11]; therapeutic strategies experiment, 300 mg/kg/day BID): above 1

CCC(CC)COC(=O)[C@H](C)N[P@](=O)(OC[C@H]1O[C@@](C#N)(c2ccc3c(N)ncnn23)[C@H](O)[C@@H]1O)Oc1ccccc1 [RDV, Remdesivir]
infectious titres in HAE (SARS-CoV-2 [2]; 10 μM, positive control): significantly reduced
